In ChEMBL document CHEMBL1123305, “Synthesis and gastric antisecretory properties of alpha chain diene derivatives of misoprostol” (1986):

Tests used:
Canis familiaris [1] = test: Intravenous gastric antisecretory activity against histamine-stimulated Heidenhain Pouch (HP) dogs at 1 ug/kg; assay type: functional; settings: Canis lupus familiaris, Stomach
How it was run: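 Conscious, 18-h-fasted Heidenhain pouch dogs in Pavlov stands, iv 0.15 M NaCl infusion, used at most weekly. Histamine 1.0 mg/h was infused after a 15–30-min basal period. At steady state (about 1 h), a single iv bolus was given in ethanol stock diluted with isoosmotic pH 7.4 phosphate buffer (≤20% ethanol). Acid was titrated to pH 7.0 over 15-min collections; percent inhibition was taken from maximum inhibition of total acid output.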

Canis familiaris [2] = species: Canis familiaris; test: Oral gastric antisecretory effect in histamine-stimulated Heidenhain Pouch (HP) dogs; assay type: functional; settings: Canis lupus familiaris, Stomach, in the assay text read “gastric fistula (GF)” for “Heidenhain Pouch (HP)”
How it was run: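 Conscious gastric fistula dogs, 4–12 per dose, three doses. After a 30-min basal period, drug was given intragastrically via dosing plug and the cannula closed for 30 min. Histamine was then infused at 15 μg/kg per h, with 30-min collections for 4 h. Acid was titrated to pH 7.0. ED50 is the dose giving 50% inhibition of 4-h total acid output. Relative potency and 95% limits came from bioassay analysis.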

Rattus norvegicus = species: Rattus norvegicus; test: Effect determining the diarrheagenic activity in rats; assay type: functional
How it was run: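 Adult male Charles River rats (210–230 g), housed singly and fasted 24 h, n = 6–12. Logarithmically graded oral doses were given. Diarrhea was scored all-or-none hourly to 8 h. ED50 and approximate asymptotic 95% confidence limits came from a maximum-likelihood logistic dose–response fit.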

[3] = Ratio of ED50 value of diarrheal effect to that of ED50 value of antisecretory effect; assay type: functional
How it was run: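 Ratio of rat oral diarrheal ED50 at 8 h to intragastric antisecretory ED50 in histamine-stimulated gastric fistula dogs (4-h total acid output).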

Canis familiaris [4] = species: Canis familiaris; test: Relative gastric antisecretory effect in histamine-stimulated gastric fistula (GF) dogs; settings: Canis lupus familiaris, Stomach

## CCCCC(C)(O)C/C=C/[C@H]1[C@H](O)CC(=O)[C@@H]1C/C=C\C/C=C/C(=O)OC (stereo not given in full)
Canis familiaris [1]
  inhibition in vivo at 0.001 mg/kg: 0%

## CCCCC(C)(O)C/C=C/[C@H]1[C@H](O)CC(=O)[C@@H]1C/C=C/C/C=C/C(=O)OC (stereo not given in full)
Canis familiaris [1]
  inhibition in vivo at 0.001 mg/kg: 68%

## CCCCC(C)(O)C/C=C/[C@H]1[C@H](O)CC(=O)[C@@H]1CC/C=C\CCC(=O)OC (stereo not given in full) [ENISOPROST]
Canis familiaris [1]
  inhibition in vivo at 0.001 mg/kg: 92%
Canis familiaris [2]
  ED50: 0.05 µg/kg
Rattus norvegicus
  ED50: 62 µg/kg
[3]
  Ratio: 1240
Canis familiaris [4]
  Relative potency: 1

## CCCCC(C)(O)C/C=C/[C@H]1[C@H](O)CC(=O)[C@@H]1C/C=C\C=C\CC(=O)OC (stereo not given in full)
Canis familiaris [1]
  inhibition in vivo at 0.001 mg/kg: 83%
Canis familiaris [2]
  ED50: 0.08 µg/kg
Rattus norvegicus
  ED50: 570 µg/kg
[3]
  Ratio: 7120
Canis familiaris [4]
  Relative potency: 0.31

## CCCCC(C)(O)C/C=C/[C@H]1[C@H](O)CC(=O)[C@@H]1CCCCCCC(=O)OC (stereo not given in full) [MISOPROSTOL]
Canis familiaris [1]
  inhibition in vivo at 0.001 mg/kg: 79%
Canis familiaris [2]
  ED50: 0.28 µg/kg
[3]
  Ratio: 1310
Canis familiaris [4]
  Relative potency: 0.08

## CCCCC(C)(O)C/C=C/[C@H]1[C@H](O)CC(=O)[C@@H]1CC/C=C\C=C\C(=O)OC (stereo not given in full)
Canis familiaris [1]
  inhibition in vivo at 0.001 mg/kg: 41%

## CCCCC(C)(O)C/C=C/[C@H]1[C@H](O)CC(=O)[C@@H]1C/C=C/C=C\CC(=O)OC (stereo not given in full)
Canis familiaris [1]
  inhibition in vivo at 0.001 mg/kg: 96%

## CCCCC(C)(O)C/C=C/[C@H]1[C@H](O)CC(=O)[C@@H]1CC/C=C/C=C/C(=O)OC (stereo not given in full)
Canis familiaris [1]
  inhibition in vivo at 0.001 mg/kg: 53%

## CCCCC(C)(O)C/C=C/[C@H]1[C@H](O)CC(=O)[C@@H]1C/C=C/C=C/CC(=O)OC (stereo not given in full)
Canis familiaris [1]
  inhibition in vivo at 0.001 mg/kg: 21%
